The results in this text go back to ChEMBL document CHEMBL1121367, “Synthesis and antiallergic properties of some 4H,5H-pyrano[3,2-c][1]benzopyran-4-one, 4H,5H-[1]benzothiopyrano[4,3-b]pyran-4-one, and 1,4-dihydro-5h-[1]benzothiopyrano[4,3-b]pyridin-4-one derivatives” (1980).

For experiment [1], the system named is Rattus norvegicus. Kind of experiment: In vivo inhibition of passive cutaneous anaphylaxis in rats when administered i.p. It counts as functional. The conditions noted are these: ip, read-out: ID50 (the source's name). The essentials: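 Adult male Charles River rats (140-160 g, six per group) were sensitized intradermally at two sites with rat serum containing reaginic antibodies to chicken ovalbumin. After 48 h they were challenged iv with 10 mg/kg ovalbumin in 1% Evans blue. Compound was given ip 15 min before challenge. Bluing area was measured 30 min later, and percent inhibition was calculated. ID50 was read graphically from the dose-response curve.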

Experiment [2] has as its system Rattus norvegicus. Kind of experiment: In vivo inhibition of passive cutaneous anaphylaxis in rats when administered i.v. It counts as functional. The conditions noted are these: iv, read-out: ID50 (the source's name). The method, boiled down: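 Rats (adult male Charles River, 140-160 g, six per group) were sensitized intradermally at two sites with reaginic rat antiserum to chicken ovalbumin. After 48 h, compound at 30, 10 or 3 mg/kg iv was given simultaneously with the iv challenge of 10 mg/kg ovalbumin in 1% Evans blue. Dermal bluing area was measured at 30 min, and percent inhibition was calculated. ID50 was taken graphically from the dose-response curve.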

A value given as a limit tells only on which side of the number the result lay.

Turning to `Cc1c(-c2nn[nH]n2)oc2c(c1=O)CSc1ccccc1-2`, the ED50 in the experiment with Rattus norvegicus [1] was > 30 mg/kg. Consider `NCCO.O=C(O)c1cc(=O)c2c(o1)-c1ccccc1SC2`, for which the results for the ED50 in the experiment on Rattus norvegicus [2] and in the experiment on Rattus norvegicus [1] were 25 mg/kg and > 100 mg/kg, respectively. As to `Cc1ccc(Cl)c2c1SCc1c(O)cc(C(=O)O)nc1-2.NCCO`, the ED50 in the experiment with Rattus norvegicus [2] and with Rattus norvegicus [1] was > 30 mg/kg in each case. With `CCC(C)c1ccc2c(c1)-c1oc(C(=O)O)cc(=O)c1CS2.NCCO` (stereo not drawn), the figures for the ED50 in the experiment with Rattus norvegicus [2] and with Rattus norvegicus [1] were 25 mg/kg and > 30 mg/kg, respectively.

On to `CCCCc1ccc2c(c1)-c1oc(C(=O)O)cc(=O)c1CS2.NCCO`, for which the ED50 was 19 mg/kg in the experiment on Rattus norvegicus [2] and > 30 mg/kg in the experiment with Rattus norvegicus [1]. On to `NCCO.O=C(O)c1cc(=O)c2c(o1)-c1ccccc1S(=O)(=O)C2`, for which the ED50 in the experiment with Rattus norvegicus [2] is > 30 mg/kg; in the experiment on Rattus norvegicus [1] it was > 100 mg/kg.

Take `Cc1ccc(Cl)c2c1SCc1c-2oc(C(=O)O)cc1=O.NCCO`: the results for the ED50 in the experiment on Rattus norvegicus [2] and in the experiment on Rattus norvegicus [1] were 30 mg/kg and > 100 mg/kg, respectively. Consider `CCC(C)c1ccc2c(c1)-c1nc(C(=O)O)cc(O)c1CS2(=O)=O` (stereo not drawn), for which the ED50 in the experiment on Rattus norvegicus [2] and in the experiment on Rattus norvegicus [1] was > 30 mg/kg each time. Turning to `CCC(C)c1ccc2c(c1)-c1nc(C(=O)O)cc(O)c1CS2.NCCO` (stereo not drawn), the ED50 was determined as 8.2 mg/kg in the experiment with Rattus norvegicus [2] and 27 mg/kg in the experiment with Rattus norvegicus [1]. Regarding `O=c1c(CO)coc2c1CSc1ccccc1-2`, the ED50 in the experiment on Rattus norvegicus [2] and in the experiment on Rattus norvegicus [1] was > 30 mg/kg each time.

For `Cc1ccc2c(c1)-c1oc(C(=O)O)cc(=O)c1CS2.NCCO`, the ED50 with Rattus norvegicus [2] is 19 mg/kg; with Rattus norvegicus [1], > 30 mg/kg. For `Cc1ccc2c(c1)-c1nc(C(=O)O)cc(O)c1CS2.NCCO`, in that order: 6.9 mg/kg and 34 mg/kg. For the molecule `O=C([O-])c1cc(=O)c2c(OCC(O)COc3cccc4oc(C(=O)[O-])cc(=O)c34)cccc2o1.[Na+].[Na+]` [CROMOLYN SODIUM], the results for the ED50 in the experiment on Rattus norvegicus [2] and in the experiment on Rattus norvegicus [1] were 1 mg/kg and 16.6 mg/kg, respectively.

Consider `O=C([O-])c1cc(=O)c2c(o1)-c1ccccc1OC2.[K+]`, for which the ED50 in the experiment with Rattus norvegicus [2] turned out to be 12 mg/kg. With `NCCO.O=C(O)c1cc(=O)c2c(o1)-c1cc(Cl)ccc1SC2`, the results for the ED50 in the experiment with Rattus norvegicus [2] and in the experiment on Rattus norvegicus [1] were 28 mg/kg and > 100 mg/kg, respectively. For `CC1Sc2ccccc2-c2oc(C(=O)O)cc(=O)c21.NCCO` (stereo not drawn), in that order: 8.4 mg/kg and 29 mg/kg.

Consider `O=c1c(CO)coc2c1COc1ccccc1-2`, for which the ED50 in the experiment with Rattus norvegicus [1] amounted to 23 mg/kg.

Turning to `CCCCc1ccc2c(c1)-c1nc(C(=O)O)cc(O)c1CS2.NCCO`, the ED50 with Rattus norvegicus [2] was determined as 12 mg/kg; in the experiment on Rattus norvegicus [1], 20 mg/kg. `Cc1c(-c2nn[nH]n2)oc2c(c1=O)CS(=O)(=O)c1ccccc1-2`: in the experiment on Rattus norvegicus [1], the ED50 was 100 mg/kg. As to `NCCO.O=C(O)c1cc(O)c2c(n1)-c1ccccc1SC2`, the ED50 is 5.3 mg/kg in the experiment on Rattus norvegicus [2] and > 30 mg/kg in the experiment with Rattus norvegicus [1]. For `NCCO.O=C(O)c1cc(O)c2c(n1)-c1cc(Cl)ccc1SC2`, in that order: 3.3 mg/kg and 33 mg/kg.
